For one test, the target named is Cannabinoid receptor 2 (Homo sapiens, UniProt P34972). Nature of the test: Displacement of [3H]CP55,940 from human CB2 receptor expressed in CHO-K1 cell membranes after 1.5 hrs by liquid scintillation counting assay.
Test [1] has as its target T1, Monoglyceride lipase (Homo sapiens) (UniProt Q99685).
T1 sequence (whole entry): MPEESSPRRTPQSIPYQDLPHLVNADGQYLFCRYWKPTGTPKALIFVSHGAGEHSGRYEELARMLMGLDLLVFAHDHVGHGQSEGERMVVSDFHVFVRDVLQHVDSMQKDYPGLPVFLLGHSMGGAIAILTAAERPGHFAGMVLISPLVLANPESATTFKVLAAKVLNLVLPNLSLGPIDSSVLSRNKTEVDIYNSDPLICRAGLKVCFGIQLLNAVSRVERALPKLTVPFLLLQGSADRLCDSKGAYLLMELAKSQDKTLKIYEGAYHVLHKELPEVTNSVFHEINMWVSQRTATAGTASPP
Nature of the test: Inhibition of MAGL in human U937 cell homogenate assessed as decrease in [ethanolamine-1-3H]AEA levels up to 10 uM preincubated for 30 mins followed by AEA addition measured after 15 mins by liquid scintillation counting method. In short, it runs like this: (§1)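 U937 cell homogenate (100 μg) in 10 mM Tris-HCl, 1 mM EDTA, pH 8, 0.1% fatty acid-free BSA. Compound screened at 10 μM, 30 min at 37 °C. Then 100 nM AEA with 1 nM [ethanolamine-1-3H]AEA tracer added, 15 min at 37 °C. Stopped with ice-cold CHCl3:MeOH (1:1), centrifuged, tritium in aqueous phase counted by liquid scintillation. Data as mean with 95% CI, n = 3.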

Test [2] deals with T2, Fatty-acid amide hydrolase 1 (Homo sapiens, UniProt O00519).
T2 sequence (O00519 whole entry): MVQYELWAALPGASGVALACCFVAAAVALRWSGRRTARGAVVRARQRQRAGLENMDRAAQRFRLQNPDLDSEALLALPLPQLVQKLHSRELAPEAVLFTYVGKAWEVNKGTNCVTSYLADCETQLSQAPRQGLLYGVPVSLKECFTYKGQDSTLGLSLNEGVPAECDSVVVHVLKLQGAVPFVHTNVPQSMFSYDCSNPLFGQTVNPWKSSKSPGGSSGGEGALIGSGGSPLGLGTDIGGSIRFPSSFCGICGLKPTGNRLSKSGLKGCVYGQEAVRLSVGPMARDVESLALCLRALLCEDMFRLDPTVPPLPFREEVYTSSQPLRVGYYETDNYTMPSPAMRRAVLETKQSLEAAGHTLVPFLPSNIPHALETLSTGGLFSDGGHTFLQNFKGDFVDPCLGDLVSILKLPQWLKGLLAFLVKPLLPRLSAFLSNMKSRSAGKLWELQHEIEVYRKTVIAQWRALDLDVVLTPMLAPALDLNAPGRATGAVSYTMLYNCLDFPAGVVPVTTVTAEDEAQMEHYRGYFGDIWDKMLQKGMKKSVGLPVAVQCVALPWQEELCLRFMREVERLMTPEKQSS
The experiment in a line: Inhibition of FAAH in human U937 cell homogenate assessed as decrease in [ethanolamine-1-3H]AEA levels preincubated for 30 mins followed by AEA addition measured after 15 mins by liquid scintillation counting method. Summed up: as §1

The next test has as its system U-937. Nature of the test: Inhibition of [ethanolamine-1-3H]AEA uptake in human U937 cell homogenate preincubated for 20 mins followed by AEA addition measured after 5 mins by scintillation counting method. The test is classed as functional, cell-based. As to conditions: in the assay text read “intact human U937 cells” for “human U937 cell homogenate”. In short, it runs like this:
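Intact U937 cells (0.5 × 10^6) in serum-free medium. Preincubated 20 min at 37 °C with compound at a 10 μM screening concentration, then 5 min at 37 °C with 100 nM AEA plus 0.5 nM [ethanolamine-1-3H]AEA. Stopped on ice and by rapid filtration over GF/C filters presoaked in PBS/0.2% BSA. Washed with ice-cold PBS/1% fatty acid-free BSA, then scintillation counted.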

The target in a further test is T3, Monoglyceride lipase (Homo sapiens, UniProt Q99685).
T3 sequence (Q99685 whole entry): T1 sequence (whole entry)
The experiment in a line: Inhibition of MAGL in human U937 cell homogenate assessed as decrease in [ethanolamine-1-3H]AEA levels preincubated for 30 mins followed by AEA addition measured after 15 mins by liquid scintillation counting method. Summed up:
as §1

Test [3] has as its target T4, Fatty-acid amide hydrolase 1 (Homo sapiens) (UniProt O00519).
T4 sequence (whole entry): T2 sequence (O00519 whole entry)
Nature of the test: Inhibition of FAAH in human U937 cell homogenate assessed as decrease in [ethanolamine-1-3H]AEA levels up to 10 uM preincubated for 30 mins followed by AEA addition measured after 15 mins by liquid scintillation counting method. Summed up: as §1

The target of test [4] is T5, Cannabinoid receptor 1 (Homo sapiens, UniProt P21554). The experiment in a line: Negative allosteric modulation of human CB1 receptor expressed in HEK293 cells assessed as inhibition of 33 nM CP55,940-induced SRE transcriptional activity after 5 hrs by luciferase reporter gene assay. The test is classed as functional, cell-based. Background: A reporter such as luciferase makes a cellular process visible.
T5 sequence (P21554 whole entry): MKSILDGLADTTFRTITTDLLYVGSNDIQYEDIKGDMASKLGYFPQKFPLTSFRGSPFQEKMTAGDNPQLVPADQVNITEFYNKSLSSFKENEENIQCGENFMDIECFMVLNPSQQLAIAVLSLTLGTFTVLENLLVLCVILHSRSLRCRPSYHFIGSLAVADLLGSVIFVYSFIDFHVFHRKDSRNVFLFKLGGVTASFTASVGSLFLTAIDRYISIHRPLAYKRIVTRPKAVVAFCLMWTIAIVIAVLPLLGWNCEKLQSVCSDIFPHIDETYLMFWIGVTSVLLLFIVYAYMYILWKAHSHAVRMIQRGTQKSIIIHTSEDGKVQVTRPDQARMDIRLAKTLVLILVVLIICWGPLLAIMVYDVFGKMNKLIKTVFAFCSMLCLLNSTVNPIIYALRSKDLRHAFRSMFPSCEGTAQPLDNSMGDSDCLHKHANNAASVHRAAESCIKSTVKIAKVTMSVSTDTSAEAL

The target in test [5] is T5, Cannabinoid receptor 1. The experiment in a line: Positive allosteric modulation of human CB1 receptor expressed in CHO-K1 cell membranes assessed as induction of [3H]CP55,940 binding after 1.5 hrs by liquid scintillation counting assay. The test is classed as functional.
In test [6] the target is T5, Cannabinoid receptor 1. Nature of the test: Positive allosteric modulation of human CB1 receptor expressed in CHO-K1 cell membranes assessed as induction of [3H]CP55,940 binding at 100 uM after 1.5 hrs by liquid scintillation counting assay relative to control. Type of test: functional.
In test [7] the target is T5, Cannabinoid receptor 1. The experiment in a line: Positive allosteric modulation of human CB1 receptor expressed in CHO-K1 cell membranes assessed as induction of [3H]CP55,940 binding up to 10 uM after 1.5 hrs by liquid scintillation counting assay. The test is classed as functional.

The structures appear in SMILES notation. The source made the active and inactive calls. No cut-off for these calls is given here. A value given as a limit tells only on which side of the number the result lay.

Chain of Cannabinoid receptor 2 (P34972 whole entry): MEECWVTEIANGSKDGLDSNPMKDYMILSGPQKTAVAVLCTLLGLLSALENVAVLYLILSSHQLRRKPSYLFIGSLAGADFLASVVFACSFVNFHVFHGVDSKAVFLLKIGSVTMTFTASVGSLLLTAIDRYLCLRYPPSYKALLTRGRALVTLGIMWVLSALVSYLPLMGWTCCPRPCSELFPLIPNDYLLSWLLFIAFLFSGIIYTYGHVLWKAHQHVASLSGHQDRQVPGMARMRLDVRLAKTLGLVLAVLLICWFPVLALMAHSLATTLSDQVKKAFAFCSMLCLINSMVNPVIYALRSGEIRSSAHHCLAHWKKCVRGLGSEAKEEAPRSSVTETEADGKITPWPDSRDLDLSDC

In the case of `O=C(Nc1ccc(Cl)cc1)Nc1cccc(-c2cccc(N3CCCC3)n2)c1`, the Ki (as a rule, a dissociation constant, usually derived from enzyme kinetics or from competition with a known ligand) at Cannabinoid receptor 2 is greater than 10 µM. The inhibition entry in test [1] was “inactive”. Moreover, the results for the IC50 (in test [2]; in the test with U-937) were 2.1 µM and greater than 10 µM, respectively.
Consider `O=C(Nc1ccc(Cl)cc1)Nc1cccc(Nc2cccc(N3CCCC3)n2)c1`, for which the affinity at Cannabinoid receptor 2, expressed as Ki, was 52.6 µM. The inhibition result in [1] and in test [3] was “inactive” in each case. Besides, the IC50 (on Monoglyceride lipase; in test [2]; with U-937) was greater than 10 µM each time.
Turning to `O=C(Nc1ccc(Cl)cc1)Nc1cccc(Nc2cccc(N3CCCC3)c2)c1`, the inhibition constant (Ki) at Cannabinoid receptor 2 is greater than 100 µM. The inhibition result in test [1] and in test [3] was “inactive” in each case. Besides, the IC50 (in general, the concentration at which inhibition is half-maximal) on Cannabinoid receptor 1 [4] is 9.6 µM; on Monoglyceride lipase, greater than 10 µM; in [2], greater than 10 µM; in the test with U-937, greater than 10 µM. At Cannabinoid receptor 1 [5], the 50% effective concentration (EC50) (in general, the concentration needed to bring the measured effect to its halfway point) worked out at 13.5 µM.
Turning to `O=C(Nc1ccc(Cl)cc1)Nc1cccc(-c2cccc(N3CCCC3)c2)c1`, at Cannabinoid receptor 2, the inhibition constant Ki is 49.8 µM. The inhibition entry in test [1] and in test [3] was “inactive” each time. Also, the IC50 was 0.29 µM on Cannabinoid receptor 1 [4], greater than 10 µM at Monoglyceride lipase, greater than 10 µM in [2] and greater than 10 µM in the test on U-937. Besides, the Activity entry on Cannabinoid receptor 1 [5] was “Dose-dependent effect”. In addition, the concentration for a half-maximal effect (EC50) on Cannabinoid receptor 1 [5] came to 0.043 µM.
`O=C(Cc1ccc(Cl)cc1)Nc1cccc(-c2cccc(N3CCCC3)c2)c1` returned a Ki on Cannabinoid receptor 2 greater than 100 µM. Further, on Cannabinoid receptor 1 [6], the Activity came out at 10%. The inhibition result in [1] and in [3] was “inactive” each time. The 50% inhibitory concentration (IC50) on Cannabinoid receptor 1 [4] was 1.9 µM; at Monoglyceride lipase, greater than 10 µM; in test [2] it was greater than 10 µM; with U-937, greater than 10 µM. For the same molecule, at Cannabinoid receptor 1 [5], the EC50 was greater than 10 µM. For the same molecule, the outcome at Cannabinoid receptor 1 [7] was Active.

Values taken from ChEMBL document CHEMBL4177633 (Bioorg Med Chem, 2017).
